The values that follow come from paper PMC6989572 (Clinical Drug Investigation, 2019).

One data set can be described thus: Safety assessment. The data set is classed as in vivo, Japanese subjects (human). Conditions: single oral 150 mg. The essentials: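 After an overnight fast, a single oral 150 mg tablet was given. Monitoring covered TEAEs, supine BP and pulse, axillary temperature, haematology, biochemistry, urinalysis and 12-lead ECG up to 7 days post-dose, with follow-up 7 (± 2) days after discharge. TEAEs were coded in MedDRA v17.1. The investigator assigned causality and graded severity by CTCAE v4.0.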

The conditions of data set [1]: cited from earlier work; for mean urinary excretion: healthy volunteers.
Data set [2] is classed as in vivo, Japanese subjects (human). Conditions: single oral 150 mg; for Tmax: both, human, plasma, po, 150 mg, median tmax. The essentials: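 Renal groups by eGFR from the Japanese creatinine equation. Overnight-fasted subjects received one 150 mg tablet with 150 mL water on Day 1 morning, with no water from 1 h before to 1 h after. Blood was drawn predose, then 0.25–12 h and at 24, 36, 48, 60 and 72 h. Plasma (25 µL) was assayed by validated LC–MS/MS (LLOQ 0.25 ng/mL; linear 0.25–500 ng/mL). AUCinf was regressed on eGFR as a fixed effect.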

The conditions of data set [3]: cited from earlier work.

SMILES strings stand for the structures. Read-outs that look alike come from different tables or passages of the source.

For orientation: Tmax means the time at which the peak concentration occurs. For `NC(=O)c1cnc2[nH]ccc2c1N[C@@H]1[C@@H]2CC3C[C@H]1C[C@@](O)(C3)C2` [Peficitinib], the “death, serious TEAE or TEAE leading to withdrawal of treatment” value in the data set “Safety assessment” (all 31 subjects) is “No death, serious TEAE or TEAE leading to withdrawal of treatment was reported”. In addition, the ECG results in the data set “Safety assessment” (all subjects, day of admission and post-dose time points) is reported as “normal”. In the data set “Safety assessment” (both TEAEs (headache, ALT increased)), the “intensity of TEAEs” value is given as “mild”. In addition, the “vital sign measurements, mean changes from baseline” value in “Safety assessment” is reported as “No clinically significant mean changes from baseline”. For the same compound, the results for the mean urinary excretion in data set [1] (after 2 weeks of multiple dosing) and in data set [1] (single oral dose) were 15–17% and 9–15 % of dose, respectively. Besides, the median tmax in data set [1] (healthy subjects, fed conditions) is reported as 4 h. Besides, the Tmax in data set [2] (across the renal function groups, fasting conditions) was 1.5 to 1.75 h; in data set [2] (renal impairment groups, fasting), 1.5 h. The “linear regression of AUCinf, CL/F and eGFR across the renal function groups” value in data set [2] is recorded as “no statistically significant slopes”.
Consider `CCS(=O)(=O)N1CC(CC#N)(n2cc(-c3ncnc4[nH]ccc34)cn2)C1` [baricitinib], for which the “AUC increase compared with subjects with normal renal function” value in data set [3] (mild renal impairment) is 1.41 fold; in data set [3] (moderate renal impairment), 2.22 fold; in data set [3] (severe renal impairment) it was 4.05 fold. The “Cmax increase compared with subjects with normal renal function” value in data set [3] (mild renal impairment) is 1.16 fold; in data set [3] (moderate renal impairment), 1.46 fold; in data set [3] (severe renal impairment), 1.40 fold.
